Screens: PubChem, several laboratories
ATG4B inhibitor: ATG4B protease inhibitors, primary screen, biochemical, fluorescence, uHTS; inhibition, % at 8.33 µM; ATG4B cleavage of LC3-PLA2, NBD-HPC fluorescence, 1 h; 0.51% of 340,000 active; in the data active means inhibition above about 40%
Target sequence (Q9Y4P1 whole entry, looked up): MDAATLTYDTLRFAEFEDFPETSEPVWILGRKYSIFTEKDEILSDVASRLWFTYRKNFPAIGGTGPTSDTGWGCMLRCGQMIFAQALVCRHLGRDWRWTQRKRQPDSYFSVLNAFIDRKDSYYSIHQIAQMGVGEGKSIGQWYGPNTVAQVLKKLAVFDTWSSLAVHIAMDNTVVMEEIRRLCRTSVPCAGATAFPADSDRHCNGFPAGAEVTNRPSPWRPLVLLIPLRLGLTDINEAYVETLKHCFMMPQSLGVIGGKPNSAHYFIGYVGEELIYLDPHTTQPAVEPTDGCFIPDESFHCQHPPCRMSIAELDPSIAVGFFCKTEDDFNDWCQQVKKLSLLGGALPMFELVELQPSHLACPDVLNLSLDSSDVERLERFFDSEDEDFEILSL
MEKK2mut PB1 HTS: MEK5 binding signal on mutant MEKK2 PB1, primary screen, biochemical, multiplex bead flow cytometry, Alexa488-MEK5; Alexa488-MEK5 binding to MEKK2 mutant; percent response, % at 10 µM; 0.35% of 290,000 active; AID 1530, 2009; in the data active means percent response above about 24%, passing the limit was not always enough
Beta2AR agonist: beta2AR agonists driving receptor internalization, primary screen, cell-based, FAP fluorogen, flow cytometry | 0.43% of 340,000 active | AID 504454, 2011 | response, % (concentration not given with the values) | Am2.2-beta2AR cells | Beta-2 adrenergic receptor (Homo sapiens), P07550;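 active means response above a set limit, near 3 SD of response in nonfluorescent compounds, cut at about 42% in these data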
MEKK3 PB1 HTS: modulators of MEKK3-MEK5 PB1 binding, primary screen, biochemical, wildtype MEKK3, multiplex bead flow cytometry, Alexa488-MEK5; bead-based flow cytometry, Alexa488-MEK5 binding to MEKK3; actives lie on both sides; 0 = blocked by unlabeled MEK5, 100 = vehicle; binding response (% of control), % at 10 µM; 1.4% of 290,000 active; AID 1529, 2009;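 active means binding response more than 3 SD above or below the average of its plate-row segment, actives on both sides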;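 further: Alexa488 bead fluorescence after subtracting the streptavidin-only scavenger bead signal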
Dynein cargo inh: inhibitors of GR-EGFP nuclear translocation, primary screen, dynein cargo transport inhibitor project, imaging, high-content, 3617.4 mouse cells; test concentration mostly 20 µM; stimulated with dexamethasone, 1 µM; hits give low values; z-score, hits read low; 0.47% of 220,000 active;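 active means plate z-score of nuclear minus cytoplasmic receptor signal below a set negative limit, without overly bright fluorescence or cell loss, cut at about -3.5 in these data, passing the limit was not always enough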;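 further: z-score of nuclear minus cytoplasmic ring GR-EGFP intensity difference per well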
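Medium: Induction medium lacking tetracycline, stripped serum | Probe or stimulus: 1.0 µM final dexamethasone stimulus | Schedule: 48 h induction, then 1 h compound, then 30 min agonist, 37 °C | Signal: Automated 10x imaging of fixed Hoechst-stained cells | Evaluation: Per-cell GR-EGFP intensity, nucleus versus surrounding cytoplasmic ring, well-averaged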
MEKK2wt PB1 HTS: modulators of MEK5 binding to wildtype MEKK2, primary screen, biochemical, multiplex bead flow cytometry, Alexa488-MEK5. 1.1% of 290,000 active. binding response (% of control), % at 10 µM. Mitogen-activated protein kinase kinase kinase 2 (Homo sapiens), Q9Y2U5. Alexa488-MEK5 binding to MEKK2 WT; actives lie on both sides; in the data active means binding response below about 67% or above about 130%
MEKK2wt confirm: modulators of MEK5 binding to wildtype MEKK2, confirmation, biochemical, single concentration, multiplex bead flow cytometry; binding response (% of control), % at 10 µM; Alexa488-MEK5 binding to MEKK2 WT; actives lie on both sides; 2.4% of 5,900 active; shares compounds with MEKK3 PB1 HTS; in the data active means binding response below about 16% or above about 210%; inactive means in between
MEKK2mut confirm: mutant MEKK2 PB1-MEK5 binding signal retest – biochemical, single concentration, multiplex bead flow cytometry, confirmation; 2% of 5,900 active; percent response, % at 10 µM; Alexa488-MEK5 binding to MEKK2 mutant; shares compounds with MEKK3 PB1 HTS; in the data active means percent response mostly above about 71%, no sharp cut-off; inactive means mostly below about 38%;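 further: higher means compound restores mutant binding toward wildtype level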
MEKK3 confirm: MEKK3 wild-type PB1 binding to MEK5, inhibitors, confirmation, biochemical, bead multiplex flow cytometry, single concentration, wildtype; Alexa488-MEK5 binding to MEKK3; hits give low values; shares compounds with MEKK3 PB1 HTS; AID 1894, 2009; binding response (% of control), % at 10 µM; 1.8% of 5,900 active;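 active means binding response below 72% of control, or above a set upper limit, though filed actives all read lower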
Numbers stand for hits; i = inactive; nt = not tested or not shown; [ ] = remark or other dose. In the library only some 2.9% were active in any assay of this set; here they are far more common.

SMILES	ATG4B inhibitor	MEKK2mut PB1 HTS	Beta2AR agonist	MEKK3 PB1 HTS	Dynein cargo inh	MEKK2wt PB1 HTS	MEKK2wt confirm	MEKK2mut confirm	MEKK3 confirm
OCc1nnc2c3ccccc3c(-c3ccccc3)nn12	i	i	i	122	i	i	i	i	i
Cc1ccccc1C(=O)OCc1nnc(-c2ccc(Cl)cc2)o1	i	i	i	146	i	i	i	i	i
O=C(CN1CCCN(S(=O)(=O)c2ccc(Br)cc2)CC1)Nc1ccc2c(c1)OCO2	nt	i	nt	1.0[inhibitor]	i	0.0[inhibitor]	i	i	i
Cc1cc(C(=O)CN2C(=O)C(=O)N(Cc3ccco3)C2=O)c(C)n1CCc1ccc(F)cc1	i	nt	i	nt	nt	nt	nt	nt	nt
CC1CN(Cc2cn(C)nc2-c2ccc(Oc3ccccc3)cc2)CCN1C (stereo unspecified)	i	i	i	i	i	172	i	i	i
COC(=O)N/N=C/c1cn(Cc2ccccc2Cl)c2ccccc12	i	i	i	i	i	i	nt	nt	nt
CN(Cc1ccc(C#CCCO)cc1)CC1CCCN(CCc2ccc(Cl)cc2)C1 (stereo unspecified)	i	i	i	i	nt	154.0	i	i	i
O=C(CSc1nc2ccccc2[nH]1)N=Nc1c(O)[nH]c2ccccc12	i	i	i	i	i	i	nt	nt	nt
COc1ccc(/C=N/NC(=O)c2ccc(F)cc2)cc1CN1CCc2cc(OC)c(OC)cc2C1C (stereo unspecified)	i	i	i	i	i	i	nt	nt	nt
O=C(N/N=C/c1cccnc1)C(O)c1ccccc1 (stereo unspecified)	i	i	i	146.0	i	i	i	i	i
CS(=O)(=O)c1ccc(Cl)c(NC(=O)CCc2ccccc2)c1	i	i	i	i	i	i	nt	nt	nt
Cc1ccc(C(=O)Nc2cccc(NC(=O)c3ccc(C)cc3)n2)cc1	i	nt	i	nt	nt	nt	nt	nt	nt
Cc1cccc(C)c1NC(=O)CCCCCC1NC(=O)NC1C (stereo unspecified)	i	i	i	i	i	i	nt	nt	nt
CCc1nnc(N2C(=O)c3ccc(Oc4ccc([N+](=O)[O-])cc4)cc3C2=O)s1	i	i	i	i	i	i	nt	nt	nt
Cc1ccc(C2=N/C(=C/c3cccs3)C(=O)N2Nc2ccccc2)cc1	i	i	i	i	i	52[inhibitor]	i	i	i
COc1ccc(Cl)cc1N1CCN(CCNC(=O)Nc2ccccc2C)CC1	i	nt	i	nt	i	nt	nt	nt	nt
CCN(CC)S(=O)(=O)c1cccc(NC(=O)Nc2cccc(C(F)(F)F)c2)c1	i	i	i	i	i	219.0	i	i	i
CC(CN1CCCC1)OC(=O)C(c1ccccc1)c1ccccc1 (stereo unspecified)	i	i	i	i	nt	i	nt	nt	nt
Cn1c(SCC(=O)Nc2nc3ccccc3s2)nnc1-c1ccccc1	i	nt	i	nt	i	nt	nt	nt	nt
Cc1cc(Nc2cccc(Cl)c2)nc(-c2ccccc2O)n1	i	i	i	i	nt	i	nt	nt	nt
CC1CCN(C(=O)/C(=C/c2ccccc2Cl)c2ccccc2)CC1	i	i	i	i	i	i	nt	nt	nt
COC(=O)[C@@]1(Cc2ccc(F)cc2)[C@H]2c3cc(C(=O)N(C)C)n(Cc4ccccc4)c3C[C@H]2CN1C(=O)c1ccccc1	i	i	nt	i	i	i	nt	nt	nt
CCC1CCCCN1S(=O)(=O)c1ccc(C(=O)N(CCCN(C)C)c2nc3cc4c(cc3s2)OCO4)cc1 (stereo unspecified)	i	24	i	i	nt	156	i	i	i
c1ccc(-c2cc(NCCN3CCCCC3)c3ccccc3n2)cc1	i	i	i	i	nt	139.0	i	i	i
COc1ccc2[nH]c(=O)cc(C(=O)O)c2c1	i	i	i	i	i	i	nt	nt	nt
SMILES	ATG4B inhibitor	MEKK2mut PB1 HTS	Beta2AR agonist	MEKK3 PB1 HTS	Dynein cargo inh	MEKK2wt PB1 HTS	MEKK2wt confirm	MEKK2mut confirm	MEKK3 confirm
CCCCn1c(N)c(N(CC(C)C)C(=O)c2ccc(S(=O)(=O)N3CCCCC3)cc2)c(=O)[nH]c1=O	i	nt	i	nt	nt	nt	nt	nt	nt
CCOc1cc(/C=C2\N=C(SC(C)C(N)=O)N(c3ccc(OC(F)F)cc3)C2=O)ccc1O (stereo unspecified)	i	i	i	i	nt	i	nt	nt	nt
O=C(CN1C(=O)COc2ccccc21)c1ccc(Cl)cc1	i	i	i	122	i	i	i	i	i
N#CC(c1ccccn1)c1ncc(C(F)(F)F)cc1Cl (stereo unspecified)	i	i	i	i	i	i	nt	nt	nt
CC(=O)c1c(C)[nH]c(C(=O)OCC(=O)N2CCc3ccccc32)c1C	i	i	i	2.0[inhibitor]	i	1.0[inhibitor]	i	i	i
CCN1CCN(c2cc(C)c3cc(NC(=O)c4ccc(OC)c(OC)c4)ccc3n2)CC1	i	30	i	i	i	i	i	i	i
O=[N+]([O-])c1ccc(CSc2nnc(SCc3ccccc3)s2)cc1	i	i	i	60.0[inhibitor]	i	i	i	i	i
COc1ccc(C)cc1NC(=O)CCC(=O)Nc1ccc2nc(N3CCN(C)CC3)cc(C)c2c1	i	nt	nt	nt	i	nt	nt	nt	nt
CCOC(=O)C1CCN(C(=O)CSc2ccc(Cl)cc2)CC1	i	i	i	129	i	i	i	i	i
